Source: ChEMBL document CHEMBL1157310, “Cytotoxic oxylipins from a marine sponge Topsentia sp” (2006)
Values after ≈ are worked out from the molar mass of the structure shown.

Tests used:
Assay type in all cases: functional
Settings in all cases: read-out: ED50 (the source's name)
HCT-15 = assay: Cytotoxicity against human HCT15 cells
Method in brief: (§1)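 Human tumour cell lines of stated origin: SK-MEL-2 from skin cancer, XF498 from CNS cancer, HCT 15 from colon cancer.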

SK-OV-3 = assay: Cytotoxicity against human SK-OV-3 cells
XF498 = assay: Cytotoxicity against human XF498 cells; method in brief: as §1
A549 = assay: Cytotoxicity against human A549 cells
SK-MEL-2 = assay: Cytotoxicity against human SK-MEL-2 cells; method in brief: as §1

COc1cccc2c1C(=O)c1c(O)c3c(c(O)c1C2=O)C[C@@](O)(C(=O)CO)C[C@@H]3O[C@H]1C[C@H](N)[C@H](O)[C@H](C)O1 [DOXORUBICIN]
EC50 (HCT-15): 0.06 µg/mL (≈ 0.11 µM)
EC50 (SK-OV-3): 0.13 µg/mL (≈ 0.239 µM)
EC50 (XF498): 0.06 µg/mL (≈ 0.11 µM)
EC50 (A549): 0.04 µg/mL (≈ 0.0736 µM)
EC50 (SK-MEL-2): 0.04 µg/mL (≈ 0.0736 µM)
